The results in this text go back to ChEMBL document CHEMBL1146497, “Antifouling activity of brominated cyclopeptides from the marine sponge Geodia barretti” (J Nat Prod, 2004).

Calls of active or inactive are those of the source. No cut-off for these calls is given here.

Common to all, as to assay type: functional, organism-based
The test system of experiment [1] is Amphibalanus improvisus. Kind of experiment: Antifouling activity against Balanus improvisus […] assessed as inhibition of cyprid larval settlement at 0.1 to 10 uM after 3 to 4 days relative to control. The procedure, abridged: (§1)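 Competent Balanus improvisus cyprids (20 ± 2 per dish) in 10 mL filtered seawater (0.2 µm) containing test substance, dissolved first in milliQ water. Four replicate dishes per concentration, with filtered-seawater dishes as controls. Settled, living unsettled and dead cyprids were scored as percentages.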

Experiment [2] concerns Amphibalanus improvisus. Kind of experiment: Antifouling activity against Balanus improvisus […] assessed as inhibition of cyprid larval settlement. The procedure, abridged: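 Competent B. improvisus cyprids (20 ± 2 per dish) were exposed in 10 mL filtered seawater (0.2 µm), with four replicates and filtered-seawater controls. Test substances were dissolved in milliQ water and diluted into seawater as three tenfold concentration steps. Settled, living-unsettled and dead cyprids were scored as percentages.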

Experiment [3] concerns Amphibalanus improvisus. Kind of experiment: Antifouling activity against Balanus improvisus […] assessed as inhibition of cyprid larval settlement at 1.9 uM after 3 to 4 days relative to control. The gist of the method:
as §1

For `N=C(N)NCCC[C@H](N)C(=O)O`, in the experiment with Amphibalanus improvisus [1], the result was inactive.

With `NC(Cc1c[nH]c2ccc(Br)cc12)C(=O)O` (racemic), the result in the experiment with Amphibalanus improvisus [1] was inactive.

On to tributyltin-oxide, for which the LC50 in the experiment on Amphibalanus improvisus [2] worked out at 0.09 µg/mL.

Consider `N=C(N)NCCCC1NC(=O)C(Cc2c[nH]c3cc(Br)ccc23)NC1=O.O=C(O)C(F)(F)F` (stereo unspecified), for which the LC50 with Amphibalanus improvisus [2] came out at 4 µg/mL. For the same compound, the outcome with Amphibalanus improvisus [1] was Active.

For `NC(Cc1c[nH]c2cc(Br)ccc12)C(=O)O` (racemic), the outcome in the experiment with Amphibalanus improvisus [1] was inactive.

Turning to `N=C(N)NCCC[C@@H]1NC(=O)/C(=C/c2c[nH]c3cc(Br)ccc23)NC1=O.O=C(O)C(F)(F)F`, the outcome in the experiment with Amphibalanus improvisus [3] and with Amphibalanus improvisus [1] was Active. The LC50 with Amphibalanus improvisus [2] was found to be 0.4 µg/mL.

Turning to `N[C@@H](Cc1c[nH]c2ccccc12)C(=O)O`, the result in the experiment with Amphibalanus improvisus [1] was inactive.

Take `NC(Cc1c[nH]c2cc(F)ccc12)C(=O)O` (racemic): the result in the experiment with Amphibalanus improvisus [1] was inactive.
